Consider 17 molecules from ChEMBL document CHEMBL1147130, “Dihydropyridopyrazinones and dihydropteridinones as corticotropin-releasing factor-1 receptor antagonists: structure-activity relationships and computational modeling” (J Med Chem, 2007).

This assay concerns the target T1, Corticotropin-releasing factor receptor 1 (Rattus norvegicus, UniProt P35353).
T1 sequence (P35353 whole entry): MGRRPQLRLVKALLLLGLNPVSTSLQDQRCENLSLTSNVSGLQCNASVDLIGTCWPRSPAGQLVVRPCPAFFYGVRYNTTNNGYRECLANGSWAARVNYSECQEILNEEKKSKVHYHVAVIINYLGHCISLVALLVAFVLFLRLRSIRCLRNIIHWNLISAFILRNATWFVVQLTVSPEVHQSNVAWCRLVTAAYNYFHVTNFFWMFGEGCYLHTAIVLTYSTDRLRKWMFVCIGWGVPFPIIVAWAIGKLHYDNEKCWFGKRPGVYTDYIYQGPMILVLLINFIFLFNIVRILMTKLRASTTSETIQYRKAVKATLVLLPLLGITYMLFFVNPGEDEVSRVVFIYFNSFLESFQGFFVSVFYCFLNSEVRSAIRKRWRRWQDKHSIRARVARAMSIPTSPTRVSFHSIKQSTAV
The assay is described as follows: Displacement of [125I]Tyr-o-CRF from CRF1 receptor in rat frontal cortex homogenates. It is filed as tissue-based. In a few lines:
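Bound ligand collected by filtration on PEI-treated glass fiber filters and gamma counted. Nonspecific binding defined with 1 µM DMP696.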
Broadly, the IC50 is the concentration that inhibits the measured activity by half. Low readings indicate higher potency, high ones lower potency. Consider `CCCCN(CC)c1cc(C)nc2c1NCCN2c1ccc(C(C)=O)cc1C`, for which the IC50 stood at 8.2 nM.

Consider `CCCCN(CC)c1nc(C)nc2c1NCCN2c1ccc(OC)nc1OC`, for which the concentration for half-maximal inhibition (IC50) was 9.9 nM.

Take `CCCCN(CC)c1cc(C)nc2c1NCCN2c1ccc(OC)nc1OC`: the concentration for half-maximal inhibition (IC50) amounted to 2.2 nM.

As for `CCCCN(CC)c1cc(C)nc2c1NCCN2c1ccc(C#N)cc1C`, the half-maximal inhibitory concentration (IC50) was determined as 3.5 nM.

For `CCCCN(CC)c1cc(C)nc2c1NC(=O)CN2c1ccc(C(C)=O)cc1C`, the half-maximal inhibitory concentration (IC50) amounted to 5.8 nM.

As for `CCCCN(CC)c1nc(C)nc2c1NCCN2c1ccc(C(C)=O)cc1C`, the concentration for half-maximal inhibition (IC50) stood at 172 nM.

On to `CCCCN(CC)c1nc(C)nc2c1NC(=O)CN2c1ccc(OC)nc1OC`, for which the half-maximal inhibitory concentration (IC50) was 60 nM.

Molecule `CCCCN(CC)c1nc(C)nc2c1NC(=O)CN2c1ccc(OC)cc1C` returned an IC50 of 95 nM.

For the molecule `CCCCN(CC)c1nc(C)nc2c1NC(=O)CN2c1ccc(C(C)=O)cc1C`, the concentration for half-maximal inhibition (IC50) came out at 713 nM.

`CCCN(CCOC)c1nc(C)nc2c1NCCN2c1cc(OC)c(OC)cc1C` returned a 50% inhibitory concentration (IC50) of 210 nM.

In turn, `CCCCN(CC)c1nc(C)nc2c1NCCN2c1ccc(OC)cc1C` yielded an IC50 of 11.7 nM.

Turning to `CCCCN(CC)c1cc(C)nc2c1NC(=O)CN2c1ccc(C#N)cc1C`, the IC50 was determined as 3.3 nM.

In the case of `CCCN(CCOC)c1cc(C)nc2c1NCCN2c1cc(OC)c(OC)cc1C`, the concentration for half-maximal inhibition (IC50) was found to be 87 nM.

As to `CCCCN(CC)c1nc(C)nc2c1NCCN2c1ccc(C#N)cc1C`, the IC50 amounted to 102 nM.

In turn, `CCCN(CCOC)c1cc(C)nc2c1NC(=O)CN2c1cc(OC)c(OC)cc1C` showed an IC50 of 43 nM.

`CCCCN(CC)c1cc(C)nc2c1NCCN2c1ccc(OC)cc1C`: the half-maximal inhibitory concentration (IC50) was determined as 4.2 nM.

For the molecule `CCCCN(CC)c1nc(C)nc2c1NC(=O)CN2c1ccc(C#N)cc1C`, the half-maximal inhibitory concentration (IC50) came out at 573 nM.
